Results published in ChEMBL document CHEMBL2396525, “Synthesis and anti-HCMV activity of 1-[ω-(phenoxy)alkyl]uracil derivatives and analogues thereof” (Bioorg Med Chem, 2013).
The source made the active and inactive calls. The calls are words filed in the database; no cut-off is given here.

How the values were obtained:
HEL = test: Cytotoxicity against HEL; format: cell-based; details: human
Human alphaherpesvirus 2 [1] = test: Antiviral activity against Herpes simplex virus type 2 Lyons; format: functional, organism-based
How it was run: (§1)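 Confluent HEL, Vero, HeLa or MDCK cell cultures were inoculated with 100 CCID50 of virus alongside varying compound concentrations. Cytopathicity was scored when it reached completion in untreated virus controls. EC50 is the concentration that reduces virus-induced cytopathogenicity by 50%.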

Human betaherpesvirus 5 [2] = test: Antiviral actiivty against Human herpesvirus 5 AD169 infected in HEL assessed as reduction of virus-induced plaque formation; format: functional, organism-based; details: Human betaherpesvirus 5, AD169
How it was run: (§2)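 HCMV strains AD-169 and Davis were tested on confluent human embryonic lung fibroblast monolayers infected with 100 PFU in the presence of serial compound concentrations. Plaques were counted once formation was complete in untreated infected controls. EC50 is the concentration that cuts plaque formation by 50%.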

[3] = system: Vesicular stomatitis virus; test: Antiviral activity against Vesicular stomatitis virus; format: functional, organism-based
Human alphaherpesvirus 3 [4] = test: Antiviral activity against Varicella-zoster virus YS; format: functional, organism-based
How it was run: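 VZV was assayed by plaque formation. Confluent cell cultures received 10 or 100 PFU with varying compound concentrations, and plaques were recorded once complete in untreated infected controls. EC50 is the concentration that reduces plaque formation by 50%.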

Punta Toro virus = test: Antiviral activity against Punta Toro virus; format: functional, organism-based; how it was run: as §1
[5] = Cytotoxicity against HEL assessed as minimum cytotoxic concentration required to cause microscopically detectable alteration in cell morphology; format: cell-based; details: human, HEL cells
Vaccinia virus = test: Antiviral activity against Vaccinia virus Lederle; format: functional, organism-based; details: Orthopoxvirus vaccinia
Influenza A virus [6] = test: Antiviral activity against Influenza virus A virus H3N2; format: functional, organism-based
How it was run: (§3)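 The assay was a cell-based cytopathicity inhibition test on confluent monolayers with serial compound dilutions. EC50 was the concentration that reduced virus-induced cytopathicity by 50%.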

Feline coronavirus = test: Antiviral activity against Feline coronavirus; format: functional, organism-based
[7] = system: Human immunodeficiency virus 1; test: Antiviral activity against HIV1 3B infected in human CEM cells assessed as inhibition of virus-induced giant cell formation after 4 to 5 days; format: functional, organism-based; details: CCRF-CEM
How it was run: (§4)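 CEM cells at about 3 × 10^5 cells/mL were infected with 100 CCID50 of HIV per mL, with compound dilutions present. They were incubated 4–5 days at 37 °C in humidified CO2, and syncytia were scored microscopically. EC50 is the concentration that inhibits giant cell formation by 50%.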

Human betaherpesvirus 5 [8] = test: Antiviral actiivty against Human herpesvirus 5 Davis infected in HEL assessed as reduction of virus-induced plaque formation; format: functional, organism-based; details: Human betaherpesvirus 5, Davis; how it was run: as §2
Human alphaherpesvirus 1 [9] = test: Antiviral activity against Herpes simplex virus type 1 KOS; format: functional, organism-based; how it was run: as §1
Influenza A virus [10] = test: Antiviral activity against Influenza virus A virus H1N1; format: functional, organism-based; how it was run: as §3
Influenza B virus = test: Antiviral activity against Influenza B virus; format: functional, organism-based; how it was run: as §3
[11] = Cytotoxicity against human CEM cells; format: cell-based; details: CCRF-CEM (CEM) cells
Human alphaherpesvirus 1 [12] = test: Antiviral activity against thymidine kinase deficient acyclovir-resistant Herpes simplex virus type 1 KOS; format: functional, organism-based
Sindbis virus = test: Antiviral activity against Sindbis virus; format: functional, organism-based; how it was run: as §1
Human alphaherpesvirus 2 [13] = test: Antiviral activity against Herpes simplex virus type 2 G; format: functional, organism-based; details: strain G; how it was run: as §1
[14] = system: Mammalian orthoreovirus 1; test: Antiviral activity against Reovirus-1; format: functional, organism-based; how it was run: as §1
Human respirovirus 3 = test: Antiviral activity against Parainfluenza virus 3; format: functional, organism-based; how it was run: as §1
[15] = system: Respiratory syncytial virus; test: Antiviral activity against Respiratory syncytial virus Long; format: functional, organism-based; how it was run: as §1
Coxsackievirus B4 = test: Antiviral activity against Coxsackie B4 virus; format: functional, organism-based; how it was run: as §1
Human alphaherpesvirus 3 [16] = test: Antiviral activity against Varicella-zoster virus OKA; format: functional; details: strain Oka vaccine
How it was run: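 Confluent cell monolayers were infected with 10 or 100 PFU of VZV in the presence of serial compound dilutions. Plaque formation was recorded once untreated infected controls reached completion. EC50 was the concentration that reduced plaque formation by 50%.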

[17] = system: Human immunodeficiency virus 2; test: Antiviral activity against HIV2 ROD infected in human CEM cells assessed as inhibition of virus-induced giant cell formation after 4 to 5 days; format: functional, organism-based; details: ISOLATE ROD, CCRF-CEM; how it was run: as §4

Structure (SMILES)	CC50 (HEL) [µM]	Activity (Human alphaherpesvirus 2 [1])	EC50 (Human betaherpesvirus 5 [2]) [µM]	Activity [3]	Activity (Human alphaherpesvirus 3 [4])	Activity (Punta Toro virus)	MCC [5] [µM]	Activity (Vaccinia virus)	Activity (Influenza A virus [6])	Activity (Feline coronavirus)	EC50 (Human betaherpesvirus 5 [8]) [µM]	Activity (Human alphaherpesvirus 1 [9])	Activity (Influenza A virus [10])	Activity (Influenza B virus)	Activity (Human alphaherpesvirus 1 [12])	Activity (Sindbis virus)	Activity (Human alphaherpesvirus 2 [13])	Activity [14]	Activity (Human respirovirus 3)	Activity [15]	also measured
Cc1cc(C)cc(OCCCCCn2ccc(=O)[nH]c2=O)c1	> 100	inactive	> 100	inactive	inactive	inactive	> 100	inactive	inactive	inactive	> 100	inactive	inactive	inactive	inactive	inactive	inactive	inactive	inactive	inactive	EC50 ([7]; Human immunodeficiency virus 1, 3B): 24 µM; CC50 [11]: 154 µM; Activity (Coxsackievirus B4): inactive; Activity (Human alphaherpesvirus 3 [16]): inactive; Activity [17]: inactive
O=c1ccn(CCCCCCCCOc2ccc(Br)cc2)c(=O)[nH]1	> 100	inactive	12	inactive	inactive	inactive	≥ 100	inactive	inactive	inactive	8.9	inactive	inactive	inactive	inactive	inactive	inactive	inactive	inactive	inactive	Activity [7]: inactive; Activity (Coxsackievirus B4): inactive; Activity (Human alphaherpesvirus 3 [16]): inactive; Activity [17]: inactive
